Source: PubChem
RGS4 inh: human RGS4 inhibition; B-score at 10 µM; 310,000 tested, 0.45% active; AID 463165; HEK293 M3R/RGS4 inducible, Fluo-4 calcium flux; stronger effect = higher value; triggered by carbachol at its EC20; P49798;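 active means B-score, a plate-corrected calcium signal, over three deviations above library mean, with baseline fluorescence within five deviations of library mean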;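 further: RGS4 expression induced by doxycycline in cells with stable M3 receptor; B-score is computed from the integrated fluorescence ratio over baseline after carbachol; higher B-score means a larger calcium signal and so more RGS4 inhibition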
Target sequence (P49798 whole entry, looked up): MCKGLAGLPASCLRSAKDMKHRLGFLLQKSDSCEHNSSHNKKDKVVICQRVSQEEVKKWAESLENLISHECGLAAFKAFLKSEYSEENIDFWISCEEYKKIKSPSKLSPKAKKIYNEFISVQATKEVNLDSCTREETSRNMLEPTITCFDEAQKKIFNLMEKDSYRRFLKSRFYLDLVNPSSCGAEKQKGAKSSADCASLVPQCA
MrgX1 antag: human MrgX1 receptor antagonism, primary screen; Q96LB2; MRGX1-HEK293 calcium flux, Fluo-4, BAM8-22 antagonism; stronger effect = lower value; B-score at 10 µM; 310,000 tested, 1.3% active;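 active means calcium-response B-score plate-corrected more than 3 library SD below zero, starting fluorescence within 5 deviations, no agonist response on first addition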;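 further: peak minus trough fluorescence over baseline after final BAM8-22 challenge near maximal dose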
MrgX1 agonist: human MrgX1 receptor agonism, primary screen. Q96LB2. B-score at 10 µM. 310,000 tested, 0.44% active. MrgX1-HEK293 cells, Fluo-4 calcium fluorescence, agonist mode; stronger effect = higher value. AID 588627;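 active means calcium response B-score plate-corrected fluorescence ratio at least 3 library SD, with starting fluorescence B-score inside 5 SD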
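Test system: HEK293 cells stably expressing human MrgX1 receptor; Input: fifteen thousand cells per well; Dosing: compound delivered in addition one of three; Schedule: overnight seeding, then 1 h dark dye loading; Technique: Fluo-4 NW calcium fluorescence; Measure: B-scored fluorescence response ratio; Controls: positive and negative controls per plate.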
MrgX1 allo act: human MrgX1 positive allosteric modulation, primary screen | Q96LB2 | MrgX1-HEK293, Fluo-4 calcium flux, FDSS; stronger effect = higher value | B-score at 10 µM | 310,000 tested, 0.63% active | AID 588675;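 active means plate-corrected calcium response at least 3 library SD above typical, normal starting fluorescence, not activating the receptor alone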;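 further: compound read alongside a low EC10 to EC30 dose of BAM8-22 agonist; peak minus trough fluorescence over baseline measured at the second addition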
RGS4 pot: RGS4 potentiation or activation; 310,000 tested, 0.92% active; B-score at 10 µM; AID 463111; HEK293 M3R/inducible RGS4, carbachol calcium flux Fluo4; stronger effect = lower value;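 active means B-score of the integrated calcium signal more than 4 SD below the library mean, with starting fluorescence not abnormally high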;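 further: negative B-score means reduced calcium response which marks RGS4 activation or potentiation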
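test system = M3R-expressing HEK293 line, RGS4 induced by doxycycline | probe or stimulus = carbachol at ECmax as muscarinic agonist stimulus | timing = dye loading 30 min 37 °C, buffer rest 30 min RT | signal = calcium dye Fluo4 fluorescence | evaluation = B score from integrated fluorescence ratio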
* marks the source's active call; other numbers are inactive results; i = inactive; . = no result given; ! = repeats disagree. This is a sample that favours compounds with a hit; in the whole collection about 3.5% have one here.

SMILES	RGS4 inh	MrgX1 antag	MrgX1 agonist	MrgX1 allo act	RGS4 pot
N#CC1=C(N)SC(N)=C(C#N)C1CCc1ccccc1	i	-5.1*	i	i	i
CCOc1ccc(OCc2cccc(C(=O)Nc3ccc(CN4CCCCC4)cc3)c2)cc1	i	i	i	i	-7.3*
CC(/C=N/NC(=O)c1ccc2nc(C)[nH]c2c1)=C\c1ccccc1	i	i	i	6.7*	i
Cc1ccc(-n2nc3c(=O)n(CC(=O)NCCC4=CCCCC4)nc(C)c3c2C)cc1	i	i	i	i	i
COc1cccc2cc(-c3cn4cccc(C)c4n3)c(=O)oc12	i	i	38*	i	i
COc1ccc(OC)c(C(=O)NC(CC(N)=O)c2ccc(NCCN3CCCCC3)c([N+](=O)[O-])c2)c1 (configuration not stated)	i	i	i	i	i
CN1CCN(C(=O)CSc2nc(-c3cccs3)ccc2C#N)CC1	i	i	46*	i	i
O=C(NC(Nc1nc2ccc([N+](=O)[O-])cc2s1)(C(F)(F)F)C(F)(F)F)c1cccnc1	i	i	i	i	i
Cc1ccc(/C=N/NC(=O)c2cccc(S(=O)(=O)Nc3ccccc3Cl)c2)o1	i	i	i	13*	i
Cn1nc(CC(=O)Nc2ncc(Br)s2)c2ccccc2c1=O	i	i	i	8.9*	i
CC1CCCC(C)N1S(=O)(=O)c1ccc(Cl)cc1 (configuration not stated)	i	i	i	i	i
COc1ccccc1NC(=O)C(C)OC(=O)C1CCC(C(C)(C)C)CC1 (configuration not stated)	i	i	i	i	i
CCCCN(C(=O)c1cccc(S(=O)(=O)N2CCOCC2)c1)c1c(N)n(CCC)c(=O)[nH]c1=O	i	i	i	9.4*	i
CCC1(c2ccc(F)cc2)NC(=O)N(CC(=O)NC2CC2)C1=O (configuration not stated)	i	i	i	i	i
Cc1ccc(-c2csc3ncnc(NCCC(=O)O)c23)cc1	i	i	i	i	i
COC(=O)c1ccc(-c2noc(CN(Cc3nccn3C)C(C)C)n2)cc1	i	i	i	i	-7.5*
COc1ccccc1N/C=C/c1onc(C)c1[N+](=O)[O-]	i	-6.5*	i	i	i
CCOC(=O)C1C(=O)C=C(c2ccc(Br)cc2)CC1c1ccco1 (configuration not stated)	i	-5.7*	i	i	i
CC(=O)Nc1cc(NC(C)=O)cc(C(=O)N2CCCC3CCCCC32)c1 (configuration not stated)	i	i	i	i	i
COC(=O)CN1C(=O)CC(C)(C)Sc2ccccc21	i	i	i	i	i
Cc1c2cnn(CC(=O)NCCCN3CC(C)CC(C)C3)c(=O)c2c(C)n1Cc1ccccc1Cl (configuration not stated)	i	-6.9*	i	i	i
O=C(CCOc1ccccc1)Nc1ccccc1[N+](=O)[O-]	i	-5.4*	i	i	i
Cc1cccc(C)c1NC(=O)CS(=O)CC(=O)NCC1OCCc2ccccc21 (configuration not stated)	i	-4.8*	i	i	i
Cc1cccc(-c2oc3ccccc3c2-c2ccc3c(c2)OCO3)c1	i	-6*	i	i	i
Cc1cc(NC(=S)NC(=O)C2CC2)ccc1Br	i	i	i	i	i
Cc1nonc1C(=O)N/N=C/c1ccccc1	i	i	i	i	i
N#Cc1cc2c(nc1SCc1ccc(Cl)cc1)CCCC2	i	i	i	i	-7*
CCCN1C(=O)/C(=C/c2ccc(N3CCOCC3)cc2)NC1=S	i	-6.1*	i	i	i
COc1cc([N+](=O)[O-])ccc1NC(=O)CN1CCN(C(=O)c2ccco2)CC1	i	-4.7*	i	i	i
Cc1nn(-c2ccccc2)c(C)c1/C=N/NC(=O)c1ccccc1O	i	i	i	i	i
